Assay outcomes (PubChem BioAssay)
In the library only some 0.88% were active in any assay of this set; here they are far more common.
PKA-R2B act – activates the human PKA-R2B holoenzyme complex; activation, % at 11.4 µM; P22694+P31323; PKA-R2B holoenzyme dissociation, Cy5-IP20 fluorescence polarization; R2B truncated from residue 108, S112A mutant; 0% DMSO only, 100% 113 µM cGMP; 340,000 tested, 0.079% active; AID 504700;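 active means activation above a cutoff set at the mean over all compounds plus 3 SD, cut at about 18% in these data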;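 further: higher means more holoenzyme dissociation and a rise in polarization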
Target sequence (P31323 whole entry, looked up, other chains not shown, the tested form may be a part): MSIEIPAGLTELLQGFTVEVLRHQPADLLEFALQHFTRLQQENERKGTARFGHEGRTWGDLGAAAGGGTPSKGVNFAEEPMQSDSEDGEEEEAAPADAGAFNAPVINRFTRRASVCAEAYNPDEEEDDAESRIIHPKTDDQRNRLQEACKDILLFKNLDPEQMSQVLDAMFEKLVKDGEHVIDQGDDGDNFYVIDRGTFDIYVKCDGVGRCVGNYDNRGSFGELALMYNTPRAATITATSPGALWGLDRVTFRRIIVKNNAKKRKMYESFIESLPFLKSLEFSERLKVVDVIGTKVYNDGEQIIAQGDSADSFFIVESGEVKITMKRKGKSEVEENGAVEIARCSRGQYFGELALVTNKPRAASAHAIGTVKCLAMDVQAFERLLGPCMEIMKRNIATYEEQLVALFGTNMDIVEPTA
CXCR6 inh – CXCR6 (human) receptor inhibition; O00574; 360,000 tested, 0.36% active; AID 602244; inhibition, % at 20 µM; CHO-K1 PathHunter CXCR6 beta-arrestin, luminescence; in the data active means inhibition above about 34%, passing the limit was not always enough;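 further: antagonist mode with CXCL16 agonist at 10 nM final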
PKA-R1A activ – PKA-R1A complex activation; P00514+P68181; PKA-R1A dissociation, Cy5-IP20 fluorescence polarization; scaled: DMSO 0%, 113 µM cGMP 100%; activation, % at 11.4 µM; 340,000 tested, 0.083% active; AID 504707;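 active means percent activation above the mean of all tested compounds plus 3 SD, cut at about 19% in these data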;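 further: higher means more PKAc released from R1A so a rise in polarization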
CCR6 antag – antagonists of human CCR6 receptor; P51684; CHO-K1 CCR6 PathHunter beta-arrestin, luminescence, CCL20-stimulated; inhibition, % at 20 µM; 340,000 tested, 0.49% active; AID 493098;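 active means compounds whose inhibition of the agonist-driven luminescence signal at 20 µM reaches about 50%, limit read from the data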;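 further: cells stimulated with CCL20 at 14 nM final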
APJ ag – APJ receptor agonism | CHO-K1 APJ PathHunter beta-arrestin, luminescence; 0% DMSO wells, 100% apelin | activation, % at 20 µM | 330,000 tested, 0.11% active | AID 2520;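 active means activation more than six SD over the plate average, tested at 20 µM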
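Test system: CHO-K1 APJ beta-arrestin complementation cell line | Compound: Single test compound dose, 20 µM final, 1% DMSO | Incubation: Compound 90 min 25 °C, reagent 1 h | Measured by: beta-gal luminescence | Read-out basis: APJ–arrestin association signal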
APJ antagonist – blocks the human apelin receptor APJ; P35414; 330,000 tested, 0.32% active; AID 2521; inhibition, % at 20 µM; CHO-K1 APJ beta-arrestin complementation, luminescence;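 active means inhibition above about 40% at 20 µM, limit read from the data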;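 further: cells challenged with 10 nM apelin-13 agonist together with compound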
CXCR6 antag conf – confirmation of human CXCR6 receptor antagonists; shares compounds with CXCR6 inh; CHO-K1 CXCR6 PathHunter beta-arrestin, luminescence; inhibition, % at 20 µM; 700 tested, 65% active; AID 602409;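 active means mean inhibition over four retests above 40%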;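 further: receptor stimulated with 10 nM CXCL16 agonist; beta-galactosidase fragment complementation upon beta-arrestin recruitment to receptor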
Hits are given with their value; – = inactive; · = not tested or not shown.

SMILES	PKA-R2B act	CXCR6 inh	PKA-R1A activ	CCR6 antag	APJ ag	APJ antagonist	CXCR6 antag conf
C[C@@H]1O[C@H](C2CC2)Cc2[nH]c(=S)[nH]c(=O)c21	·	–	·	·	·	·	·
CC(=O)c1ccc(N=Nc2ccc(C)cc2)cc1	–	–	–	–	–	–	·
CCCCNC(=O)C1(C)CCCCN1CC(=O)c1ccc(OC)cc1 (stereo not given)	·	–	·	·	·	·	·
CC(=O)NC(=S)Nc1cccc2c(C)cc(C)nc12	–	–	–	–	–	–	·
C=C1C(=O)C23C(O)C1CCC2C12CCCC(C)(COC(C)=O)C1C(O)C3(O)OC2 (stereo not given)	–	75.8	–	102.6	·	·	95.0
CCCOc1ccc(C(=O)NNC(=S)NC(=O)c2ccccc2)cc1	–	47.3	–	65.0	–	–	–
COc1ccc2c(c1)NC(c1ccc(N(C)C)cc1)c1cccn1-2 (stereo not given)	–	–	–	–	–	–	·
NN=C1c2ccccc2C(=O)C1C(=O)C(c1ccccc1)c1ccccc1 (stereo not given)	–	40.2	–	63.4	·	·	–
CC(=O)NC(c1ccc(F)c(F)c1)c1nc(-c2cccc(C(C)C)c2)cs1 (stereo not given)	·	–	·	·	·	·	·
CCC[n+]1c(C)sc2c3c(ccc21)CCCC3	–	41.8	–	–	–	–	–
CCC(c1nnnn1-c1ccc2c(c1)OCCO2)N1CCN(c2cccc(C)c2C)CC1 (stereo not given)	·	–	·	·	·	·	·
CCCNC(=O)c1nnsc1S(=O)c1ccc(Cl)cc1 (stereo not given)	–	86.6	–	96.5	–	–	98.6
O=NN(Cc1cccnc1)C(=O)NC1CCCCC1	·	–	·	·	·	·	·
N#Cc1ccc(S(=O)(=O)N2CCN(Cc3cccs3)CC2)cc1	–	–	–	–	–	–	·
Nc1ccccc1C#CC(=O)c1ccccc1	–	40.4	–	–	–	–	59.3
CSc1ncccc1C(=O)OCC(=O)c1ccccc1	–	–	–	–	–	–	·
Cc1c(CNC(=O)c2c([N+](=O)[O-])cnn2C)cnn1C	–	–	–	–	–	–	·
Cc1cccc(C(=O)Nc2ccccc2SCC(=O)Nc2ccc(C)c(Cl)c2)c1	–	–	–	–	–	–	·
CCc1noc(C)c1C(=O)N(C)CC(=O)Nc1cccc(OC)c1	–	–	–	–	–	–	·
O=C(c1ccccc1)c1ccccc1N1C(=O)C=CC1=O	–	73.6	–	·	–	–	–
Cc1ccc(/C=C/C(=O)N2CC(C)CC(C)C2)o1 (stereo not given)	–	76.3	–	–	–	–	–
CCn1nc(NC(C)=O)c2cc3ccc(C)cc3nc21	–	44.3	–	–	–	–	–
O=C1C=C(O)c2cccc(O)c2C1=O	–	–	–	–	–	–	·
COc1ccc(C=NNC(=O)CCCCC(=O)NN=Cc2ccc(OC)cc2)cc1	–	–	–	–	·	·	·
CNC(=O)c1nnsc1S(=O)c1ccc(Cl)cc1 (stereo not given)	–	96.1	–	99.3	–	–	97.2
SMILES	PKA-R2B act	CXCR6 inh	PKA-R1A activ	CCR6 antag	APJ ag	APJ antagonist	CXCR6 antag conf
O=C1N=c2ccccc2=C1c1[nH]c(=S)[nH]c1O	–	–	–	–	–	–	·
CCCOc1ccc(C(=O)NNC(=S)NC(=O)c2cccs2)cc1	–	52.7	–	63.5	–	–	–
O=C(C#Cc1cccc([N+](=O)[O-])c1)c1ccccc1	–	72.2	–	·	–	–	70.9
CCCCOc1ccc(C(=O)NNC(=S)NC(=O)CC)cc1	–	56.8	–	67.8	·	·	66.9
O=[N+]([O-])c1ccc(Sc2cccc3cccnc23)cc1	–	–	–	–	–	–	·
O=C(Nc1ccc(Cc2ccncc2)cc1)c1ccc(S(=O)(=O)N2CCCC2)cc1	–	–	–	–	–	–	·
CC1(C(=O)NS(=O)(=O)c2ccccc2Cl)CCN1C(=O)C1CCCCC1 (stereo not given)	·	–	·	·	·	·	·
CCCNC(=O)c1nnsc1S(=O)(=O)c1ccc(Cl)cc1	–	64.9	–	74.0	–	–	83.2
CC(CN1CCCC1)OC(=O)c1ccc(Cl)cc1 (stereo not given)	–	84.1	–	–	–	–	–
O=C(CSc1cccc2cccnc12)N1CCCC1	–	51.8	–	70.3	–	–	69.4
COc1ccccc1OCCNC(=O)c1ccc2c(c1)OCCO2	–	–	–	–	–	–	·
